21 compounds from ChEMBL document CHEMBL2046296, “Synthesis and antidepressant activity of arylalkanol-piperidine derivatives as triple reuptake inhibitors” (Eur J Med Chem, 2012) can be followed below.

The target in data set [1] is Sodium-dependent dopamine transporter (Homo sapiens, UniProt Q01959). The experiment in a line: Inhibition of [3H]dopamine uptake at human DAT expressed in HEK293 cells at 10 uM after 10 mins by scintillation counting.
In data set [2] the target is T1, Sodium-dependent serotonin transporter (Homo sapiens, UniProt P31645). The experiment in a line: Inhibition of [3H]serotonin uptake at human SERT expressed in HEK293 cells at 10 uM after 10 min by scintillation counting.
Target sequence in this assay (P31645 whole entry, looked up): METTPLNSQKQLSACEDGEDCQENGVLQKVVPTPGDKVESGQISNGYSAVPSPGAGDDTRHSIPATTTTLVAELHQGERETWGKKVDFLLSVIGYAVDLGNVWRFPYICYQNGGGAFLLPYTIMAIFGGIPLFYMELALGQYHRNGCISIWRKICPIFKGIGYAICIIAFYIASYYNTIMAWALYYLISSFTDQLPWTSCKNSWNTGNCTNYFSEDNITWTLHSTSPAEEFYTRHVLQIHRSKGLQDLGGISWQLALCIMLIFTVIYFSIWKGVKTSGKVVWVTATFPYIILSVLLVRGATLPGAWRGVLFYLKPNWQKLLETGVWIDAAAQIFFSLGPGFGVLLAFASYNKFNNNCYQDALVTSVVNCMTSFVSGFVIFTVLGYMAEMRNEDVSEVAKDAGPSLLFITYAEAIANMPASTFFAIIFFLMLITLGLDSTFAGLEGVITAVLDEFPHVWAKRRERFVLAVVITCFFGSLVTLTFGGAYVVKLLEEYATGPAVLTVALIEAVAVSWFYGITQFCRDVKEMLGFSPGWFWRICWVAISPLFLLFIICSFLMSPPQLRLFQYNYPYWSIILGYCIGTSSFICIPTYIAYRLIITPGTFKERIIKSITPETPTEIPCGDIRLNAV
Data set [3] addresses T2, Sodium-dependent noradrenaline transporter (Homo sapiens, UniProt P23975). The experiment in a line: Inhibition of [3H]noradrenaline uptake at human NET expressed in HEK293 cells at 10 uM after 10 mins by scintillation counting.
The target in data set [4] is T1, Sodium-dependent serotonin transporter. Description: Inhibition of [3H]serotonin uptake at human SERT expressed in HEK293 cells after 10 min by scintillation counting.
Target sequence in this assay (P31645 whole entry): as the sequence (P31645 whole entry, looked up) above
The target of data set [5] is T2, Sodium-dependent noradrenaline transporter. Description: Inhibition of [3H]noradrenaline uptake at human NET expressed in HEK293 cells after 10 mins by scintillation counting.
The subject of data set [6] is Mus musculus. Description: Antidepressant activity in mouse assessed as decrease in immobility at 50 mg/kg, po administered 30 mins prior to testing by tail suspension test relative to vehicle control. The class given is functional. Further details: scale not given: the % may be the effect or the level left. The procedure, abridged:
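Oral doses of 10–50 mg/kg (three doses) were given once, 30 min before testing. Mice were hung by adhesive tape 1 cm from the tail tip, 75 cm above the tabletop. Immobility was recorded for 5 min, scored blind, 10–12 mice per group, against vehicle controls. One-way ANOVA with Scheffe post hoc test; p<0.05 significant.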

In data set [7] the test system is Mus musculus. Description: Toxicity in mouse assessed as increase in locomotor activity at 50 mg/kg, po up to 5 mins relative to vehicle treated control. It counts as organism-based. Details: dose 50 mg/kg, route oral. To be noted: in vivo. The procedure, abridged: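 Mice were dosed orally at 50 mg/kg and 30 min later placed singly in new 35×35×35 cm plastic cages under dim light with sound attenuation. Activity was logged by a monitoring apparatus at intervals up to 30 min, and the 5 min point was analysed. Mean ± SEM; one-way ANOVA, Scheffe post hoc, versus control.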

T2 sequence (P23975 whole entry): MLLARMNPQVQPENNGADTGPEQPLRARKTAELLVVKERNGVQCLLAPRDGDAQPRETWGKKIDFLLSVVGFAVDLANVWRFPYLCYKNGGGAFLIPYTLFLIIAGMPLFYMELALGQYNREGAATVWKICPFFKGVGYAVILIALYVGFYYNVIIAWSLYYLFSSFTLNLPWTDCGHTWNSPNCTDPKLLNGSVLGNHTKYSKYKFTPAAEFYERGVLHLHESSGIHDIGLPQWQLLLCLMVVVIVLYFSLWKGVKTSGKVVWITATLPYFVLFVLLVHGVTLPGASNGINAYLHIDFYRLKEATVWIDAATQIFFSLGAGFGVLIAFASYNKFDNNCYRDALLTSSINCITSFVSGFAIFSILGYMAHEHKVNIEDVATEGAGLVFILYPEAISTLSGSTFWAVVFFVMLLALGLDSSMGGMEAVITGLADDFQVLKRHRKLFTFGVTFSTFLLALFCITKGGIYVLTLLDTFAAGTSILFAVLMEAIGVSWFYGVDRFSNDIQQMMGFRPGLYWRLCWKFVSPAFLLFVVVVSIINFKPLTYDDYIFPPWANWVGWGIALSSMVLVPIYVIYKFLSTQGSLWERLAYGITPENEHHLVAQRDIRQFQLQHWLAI
Chain of Sodium-dependent dopamine transporter (Q01959 whole entry): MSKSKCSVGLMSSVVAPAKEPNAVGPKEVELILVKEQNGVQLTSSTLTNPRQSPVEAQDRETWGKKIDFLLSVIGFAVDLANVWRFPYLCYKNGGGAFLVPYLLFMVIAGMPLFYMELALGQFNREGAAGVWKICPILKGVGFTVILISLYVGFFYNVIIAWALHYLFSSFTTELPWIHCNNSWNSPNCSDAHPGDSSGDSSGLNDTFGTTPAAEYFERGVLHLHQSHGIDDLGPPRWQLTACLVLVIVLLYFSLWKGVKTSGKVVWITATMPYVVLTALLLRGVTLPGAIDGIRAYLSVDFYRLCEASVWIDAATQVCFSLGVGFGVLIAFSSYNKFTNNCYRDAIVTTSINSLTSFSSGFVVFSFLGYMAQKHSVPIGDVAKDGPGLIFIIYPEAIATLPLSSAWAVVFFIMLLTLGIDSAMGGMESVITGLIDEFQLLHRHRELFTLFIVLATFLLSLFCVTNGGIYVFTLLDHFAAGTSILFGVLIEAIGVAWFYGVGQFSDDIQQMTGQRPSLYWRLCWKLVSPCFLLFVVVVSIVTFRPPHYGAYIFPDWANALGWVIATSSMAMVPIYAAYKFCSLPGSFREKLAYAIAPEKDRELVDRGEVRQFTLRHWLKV

On to `OC(CCN1CC=C(Cc2ccccc2)CC1)c1ccc(F)cc1F` (racemic), for which the inhibition was determined as 66% in data set [1], 66% in data set [2] and 78% in data set [3].

In the case of `C[C@@H]([C@@H](O)c1ccc(Cl)c(Cl)c1)N1CC=C(Cc2ccccc2)CC1` (racemic), the IC50 in data set [4] stood at 367 nM; in data set [5], 531 nM. This compound also had an inhibition in data set [1] of 64%.

`COc1ccc2cc(C(O)CCN3CCC(O)(Cc4ccccc4)CC3)ccc2c1Cl` (racemic): the 50% inhibitory concentration (IC50) in data set [4] came out at 427 nM; in data set [5], 800 nM. The same compound gave an inhibition in data set [1] of 73%.

In the case of `C[C@H]([C@@H](O)c1ccc(Cl)c(Cl)c1)N1CC=C(Cc2ccccc2)CC1` (racemic), the inhibition in data set [1] amounted to 56%; in data set [2], 38%; in data set [3] it was 36%.

Take `O=[N+]([O-])c1ccc(C(O)CCN2CC=C(Cc3ccccc3)CC2)cc1` (racemic): the inhibition is 55% in data set [1], 65% in data set [2] and 74% in data set [3].

Consider `OC(CCN1CC=C(Cc2ccccc2)CC1)c1ccc(Cl)cc1` (racemic), for which the values for the inhibition in data set [1], in data set [2] and in data set [3] were 61%, 56% and 50%, respectively.

As to `OC(CCN1CC=C(Cc2ccccc2)CC1)c1ccc2c(c1)CCO2` (racemic), the inhibition in data set [1] is 49%; in data set [2] it was 74%; in data set [3], 88%.

In data set [4], `COc1ccc2cc([C@H](O)[C@H](C)N3CCC(O)(Cc4ccccc4)CC3)ccc2c1Cl` (racemic) displayed an IC50 of 357 nM. The inhibition in data set [1] stood at 22%; in data set [3] it was 55%.

In the case of `COc1ccc(C(O)CCN2CC=C(Cc3ccccc3)CC2)cc1OC` (racemic), the inhibition in data set [1] was found to be 61%; in data set [2] it was 74%; in data set [3] it was 63%.

As to `C[C@@H]([C@@H](O)c1csc2ccccc12)N1CC=C(Cc2ccccc2)CC1` (racemic), the figures for the inhibition in data set [1], in data set [2] and in data set [3] were 77%, 33% and 34%, respectively.

`C[C@H]([C@@H](O)c1cccc(F)c1)N1CC=C(Cc2ccccc2)CC1` (racemic): the inhibition in data set [1] was 35%; in data set [2], 61%; in data set [3], 83%.

As for `C[C@@H]([C@@H](O)c1cccc(F)c1)N1CC=C(Cc2ccccc2)CC1` (racemic), the inhibition in data set [1] is 70%; in data set [2], 63%; in data set [3] it was 57%.

Regarding `COc1ccc([C@H](O)[C@@H](C)N2CC=C(Cc3ccccc3)CC2)cc1` (racemic), the inhibition in data set [1] is 70%; in data set [2] it was 59%; in data set [3], 62%.

In turn, `COc1ccc(C(O)CCN2CC=C(Cc3ccccc3)CC2)cc1` (racemic) yielded an IC50 in data set [4] of 768 nM. Also, the values for the inhibition in data set [1] and in data set [3] were 57% and 62%, respectively.

Turning to `OC(CCN1CC=C(Cc2ccccc2)CC1)c1cccs1` (racemic), the inhibition in data set [1] worked out at 52%; in data set [2], 78%; in data set [3], 82%.

With `COc1ccc(C(CN(C)C)C2(O)CCCCC2)cc1` (configuration not stated) [VENLAFAXINE], the Activity is listed as 63% in the data set on Mus musculus [6] and “Non-toxic” in the data set on Mus musculus [7].

With `Cc1ccc(C(O)CCN2CC=C(Cc3ccccc3)CC2)cc1` (racemic), the results for the inhibition in data set [1], in data set [2] and in data set [3] were 30%, 62% and 83%, respectively.

Take `COc1ccc2cc([C@H](O)[C@@H](C)N3CCC(O)(Cc4ccccc4)CC3)ccc2c1Cl` (racemic): the figures for the inhibition in data set [1], in data set [2] and in data set [3] were 51%, 80% and 63%, respectively.

Take `COc1ccc([C@H](O)[C@H](C)N2CC=C(Cc3ccccc3)CC2)cc1` (racemic): the inhibition in data set [1] was 68%; in data set [2] it was 80%; in data set [3], 55%.

For the compound `C[C@H]([C@@H](O)c1csc2ccccc12)N1CC=C(Cc2ccccc2)CC1` (racemic), the inhibition in data set [1] amounted to 75%; in data set [2], 55%; in data set [3], 78%.

In the case of `OC(CCN1CCC(O)(Cc2ccccc2)CC1)c1csc2ccccc12` (racemic), the inhibition came to 64% in data set [1], 27% in data set [2] and 61% in data set [3].

By inhibition is commonly meant the drop in the measured response relative to a control, in per cent. What is called IC50 is the concentration that inhibits the measured activity by half.
